# Bioassay records from PubChem.
# RAM network inh = blocks the yeast RAM network. S. cerevisiae dse1pr::URA3 reporter, 5-FOA growth OD615, 2 d; analog-sensitive cbk1-as2 kinase mutant strain. inhibition, % at 50 µM. hit rate 1.8% among 190,000. AID 868;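 active = inhibition above a set limit, 3 SD over mean compound inhibition, cut at about 8.4% in these data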;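 note: 0% = DMSO-only wells with no growth and 100% = 10 µM 1-NA-PP1 full growth; inhibition rescues growth on 5-FOA so higher OD means more RAM inhibition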
# Yeast life ext = extends the lifespan of yeast; inhibition of the nicotinamide effect, % at 10 µM; hit rate 0.68% among 130,000; AID 775; S. cerevisiae growth with nicotinamide, OD615; deaD strain in restrictive glucose medium;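 active = inhibition above a set limit, placed 3 SD over the median of all compounds, cut at about 26% in these data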;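 note: 0% = nicotinamide-treated wells and 100% = cells grown without nicotinamide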
#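 System: DeaD-strain S. cerevisiae / Buffer or medium: CSMM-D, restrictive glucose (dextrose) synthetic minimal medium / Probe or stimulus: nicotinamide, 1.5 mM, co-present with compound / Compound: one concentration, 10 µM, DMSO 0.25% / Incubation: 48 h compound exposure at 30 °C, humidified / Technique: optical density (absorbance) at 615 nm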
# INS promoter inh = TRM-6 insulin promoter activity inhibition | TRM-6 cells, insulin promoter-eGFP reporter, imaging; reporter expression induced with tamoxifen | hit rate 0.9% among 130,000 | AID 1273 | inhibition, % at 2 µM;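 active = inhibition above the mean plus 3 SD, with well images judged a real hit on visual review, cut at about 60% in these data, passing the limit was not always enough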
# BB579 growth dn = yeast BB579 growth reduction in restrictive medium; S. cerevisiae BB579 growth, OD615, 48 h; inhibition, % at 10 µM; hit rate 0.51% among 140,000; AID 804;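 active = inhibition above a set limit, 3 SD over the mean compound inhibition, cut at about 44% in these data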
#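 Material: Saccharomyces cerevisiae DeaD strain BB579, replicative lifespan model yeast; buffer or medium: CSMM-D restrictive synthetic medium containing dextrose (glucose); compound: 10 µM single dose, DMSO 0.25%; timing: 48 h compound exposure at 30 °C after 4 h preincubation; signal: turbidity as optical density at 615 nm; benchmarks: positive control amphotericin B 10 µg/mL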
# HMGR II inh = inhibitors of class II HMG-CoA reductase from Enterococcus faecalis; purified E. faecalis HMGR, NADPH absorbance 340 nm kinetic; inhibition, % at 10 µM; hit rate 0.41% among 190,000;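 active = inhibition above a set limit, the median over all tested compounds plus 3 SD, cut at about 9.5% in these data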;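 note: enzyme runs in reverse so mevalonate oxidation gives rising NADPH absorbance; 0% = complete reaction with DMSO and 100% = background rate lacking mevalonate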
# An asterisk follows results filed as active; . = no result shown. In the library only some 3.7% were active in any assay of this set; here they are far more common.
SMILES,RAM network inh,Yeast life ext,INS promoter inh,BB579 growth dn,HMGR II inh
CC(Oc1ccc(Cl)cc1Cl)c1nc(-c2ccc(NC(=O)c3ccccn3)cc2)no1 (stereo not given),11.0*,.,-23.3,-23.5,-1.5
Cc1ccc(OCC(O)CN2C(=O)NC(C)(C)C2=O)cc1 (stereo not given),-0.2,.,0.0,-4.6,14.2*
Cn1c(=O)c(=O)n(C)c2cc(S(=O)(=O)N3CCCCC3)ccc21,0.9,-14.0,5.7,-13.7,-5.3
Cc1ccc(N(CC(=O)NC(C)(C)C)C(=O)CNC(=O)c2cccs2)c(C)c1,2.1,.,.,.,0.2
Cc1nc(=O)c(-c2ccccc2)c(C)n1-c1ccc(O)cc1,1.5,-5.5,100.0*,-57.9,3.7
C/C(=N\NC(=O)CSc1ncccn1)c1ccc2c(c1)OCCO2,0.8,.,.,.,4.5
Cc1ccc(OCCSCc2nnc(NC(=O)Nc3cccc(Cl)c3)s2)cc1,8.4*,5.5,-31.0,-4.2,-1.2
COc1cc(-c2nnc(-c3cc(OC)c(OC)c(OC)c3)o2)cc(OC)c1OC,5.2,.,14.3,-35.2,4.7
COc1ccc(-c2nc(SC)n(S(=O)(=O)c3ccccc3)n2)cc1,1.7,.,89.7*,-22.3,-2.2
CCN(CC)C(=O)C(=O)c1cccn1-c1ccccc1C#N,0.1,-6.8,100.0*,-2.9,2.3
Oc1c(Cl)cc(Cl)c2cccnc12,-0.7,.,-9.1,.,-2.3
O=C(NCc1ccccc1)c1ccc(S(=O)(=O)N2CCCC2)cc1,0.8,2.0,-14.3,-17.2,-1.6
O=C(Nc1cccc(N=Cc2cc(Cl)cc(Br)c2O)c1)c1ccco1,-0.9,7.3,0.0,56.3*,-0.2
N#Cc1ccccc1NC(=O)CSc1nnc(-c2ccccc2O)n1-c1ccccc1,10.2*,-4.9,35.0,-36.0,-0.9
CN(C)c1nc(NCc2ccccc2)nc(SCC(=O)Nc2ccccc2)n1,5.0,-19.4,.,-5.3,-3.1
Cc1ccc(SCc2ccc(C(=O)Nc3cc([N+](=O)[O-])ccc3C)cc2)cc1,10.5*,-7.5,.,-18.6,-3.4
C(=C\c1ccco1)/c1nc2ccccc2[nH]1,1.4,.,.,.,-3.5
COc1ccc(CNC(=O)COC(=O)/C=C/c2cccc(Br)c2)cc1OC,3.5,.,.,.,1.1
COc1ccc(-n2c(COc3ccc(C)cc3)nnc2SCc2ccc(C#N)cc2)cc1,9.6*,0.2,-35.3,-70.6,0.0
CC(C)c1ccccc1NC(=O)COC(=O)COc1ccccc1[N+](=O)[O-],1.0,.,50.0,.,-2.3
CC(=O)NCC12CC3CC(C1)CC(C(=O)O)(C3)C2,-0.2,-0.8,.,-21.4,-0.4
CC(C)(C)[C@H]1C=C(C(=O)Nc2ccccc2)O[C@@H](OCc2ccc(CO)cc2)C1,10.0*,.,.,.,-0.5
O=C(NNC(=S)NC(=O)c1cccs1)c1ccc(NC(=O)c2ccccc2)cc1,3.4,0.6,28.6,-26.3,2.6
CN1C(=O)/C(=C/c2cc(C(C)(C)C)c(O)c(C(C)(C)C)c2)NC1=S,4.9,.,-21.4,.,-0.1
CCCCCCNC(=O)C(=O)NCCc1ccc(Cl)cc1,4.0,.,.,.,46.9*
SMILES,RAM network inh,Yeast life ext,INS promoter inh,BB579 growth dn,HMGR II inh
O=C(c1ccccc1)n1nc(-c2ccccc2)nc1NCc1ccco1,10.2*,-6.7,.,-11.8,1.8
O=C(c1ccc2c(c1)OCO2)C1CCCN(Cc2ccc3nsnc3c2)C1 (stereo not given),0.1,.,.,.,10.7*
O=C(CCn1c(=O)[nH]c2ccsc2c1=O)NCc1ccc(F)cc1,-0.3,.,0.0,.,-6.8
O=C(Cc1cccs1)N1CCN(c2ccc([N+](=O)[O-])cc2)CC1,5.8,.,57.1,.,-0.1
CCc1ccc(-n2c(SCc3c(C)noc3C)nnc2-c2ccncc2)cc1,-0.3,-2.7,-33.3,-3.1,-3.8
O=C(NCc1cccnc1)c1cn(-c2ccccc2)nc1-c1ccccc1,1.9,.,.,.,2.1
CC(C)(C)C(=O)Nc1cc(S(=O)(=O)Nc2ccc(Cl)cc2)ccc1Cl,11.2*,8.0,0.0,-25.4,-0.2
CC1=NN(C(=O)Cn2nc([N+](=O)[O-])c(Br)c2C)C(O)(C(F)(F)F)C1 (stereo not given),1.0,2.1,-23.8,10.5,-3.7
O=C(Nc1ccccc1N1CCCC1)c1cc2ccccc2o1,1.5,-19.8,-41.7,-46.3,1.9
CCOC(=O)c1sc(NC(=S)NC(=O)c2ccccc2)c(C(=O)OCC)c1C,4.9,0.6,20.7,-7.7,-0.8
CCOC(=O)c1c(N)sc(C(O)(C(F)(F)F)C(F)(F)F)c1-c1ccc(Cl)cc1,-1.4,-11.6,28.6,51.7*,-3.0
S=C(NCC1CCCO1)N1CCN(Cc2ccccc2Cl)CC1 (stereo not given),2.4,.,.,.,-9.3
CCC(C(=O)OC)n1c(-c2ccccc2)nc2ccccc2c1=O (stereo not given),0.3,.,.,.,12.0*
CCOC(=O)C1(Cc2ccccc2C(F)(F)F)CCN(CC2CC2)CC1,0.1,.,.,.,3.8
COc1ccc(S(=O)(=O)n2nc(OCc3cccs3)cc2N)cc1,-0.5,.,.,.,-0.2
CCOC(=O)c1c(N)sc(C(=O)N2CCCC2)c1C,2.1,-15.7,3.6,-9.9,2.4
Cc1ccc(NC(=O)CSc2nc(O)c(Cc3ccccc3)c(=O)n2-c2ccccc2)cc1,3.6,-1.9,-44.1,-12.1,-4.6
COc1cccc(NC(=O)NC2CCCc3ccccc32)c1 (stereo not given),8.8*,.,.,.,-0.7
CC(NC(=O)c1cccs1)c1ccc2c(c1)OCO2 (stereo not given),-0.3,2.9,-66.7,-14.1,-3.8
CCNC(=O)COC(=O)/C=C/c1cccc(F)c1,-0.2,.,.,.,1.2
Cc1noc(C)c1CSc1nnc(-c2c[nH]c3ccccc23)n1-c1ccc(Cl)cc1,9.4*,-1.3,0.0,-32.0,-0.4
CC1(C)CNc2cc([N+](=O)[O-])ccc2S1,-0.2,.,.,.,2.2
COC(=O)c1ccc(N/C=C/C(=O)c2ccc(OC)c(OC)c2)cc1,-0.2,-2.3,.,-15.2,-1.8
COC(=O)c1ccccc1NC(=O)c1ccc(COc2cc(C)cc(C)c2)o1,11.2*,-3.3,.,-33.7,-5.8
O=C(CC(=O)c1cc(Cl)ccc1O)c1ccccc1,1.8,-12.4,-40.0,81.6*,-1.4
SMILES,RAM network inh,Yeast life ext,INS promoter inh,BB579 growth dn,HMGR II inh
CCCOC(=O)c1ccc(Oc2c(-c3ccc(OC)cc3O)n[nH]c2C)cc1,10.4*,-23.7,33.3,-41.2,0.2
O=C(Nc1ccccc1)C1=C[C@H](c2ccc(Br)cc2)C[C@H](OCc2ccc(CO)cc2)O1,8.2,.,.,.,0.0
Cn1c(/C=C/c2ccc([N+](=O)[O-])o2)nc2ccccc2c1=O,0.4,2.9,5.1,81.9*,-7.8
O=C(CSc1nnc(SCc2ccc(Cl)cc2)s1)N/N=C/c1c(Cl)cccc1Cl,-1.3,-5.2,.,-30.9,-3.4
COc1cc2[nH]c(=S)nc(NCCC(C)C)c2cc1OC,1.4,.,83.3*,.,-1.4
CC(=O)Nc1ccc(S(=O)(=O)Nc2cccc(-c3nc4ccccc4o3)c2)cc1,0.6,-5.9,54.2,-4.9,-8.3
